A selection: hits, their analogues and other compounds. The true share with any hit is near 4.8%.
ALR H2O2 inh = blocks human ALR sulfhydryl oxidase activity | P55789 | purified ALR, DTT oxidation, H2O2 HRP-luminol luminescence | inhibition, % (no concentration beside the values) | 3.8% of 290,000 active | AID 485317;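 active = mean replicate inhibition above about 79%, with every replicate also reaching it, limit read from the data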
Target sequence (P55789 whole entry, looked up): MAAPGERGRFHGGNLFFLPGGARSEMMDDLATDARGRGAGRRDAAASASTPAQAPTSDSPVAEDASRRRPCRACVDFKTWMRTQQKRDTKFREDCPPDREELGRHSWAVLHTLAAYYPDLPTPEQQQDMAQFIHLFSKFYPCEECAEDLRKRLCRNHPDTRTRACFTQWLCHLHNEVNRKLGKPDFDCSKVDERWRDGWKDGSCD
ATG4B inhibitor = blocks human ATG4B protease cleavage of LC3 substrate; Q9Y4P1; inhibition, % at 8.33 µM; 0.51% of 340,000 active; AID 504462; ATG4B cleavage of LC3-PLA2, NBD-HPC fluorescence, 1 h; in the data active = inhibition above about 40%
Target sequence (Q9Y4P1 whole entry, looked up): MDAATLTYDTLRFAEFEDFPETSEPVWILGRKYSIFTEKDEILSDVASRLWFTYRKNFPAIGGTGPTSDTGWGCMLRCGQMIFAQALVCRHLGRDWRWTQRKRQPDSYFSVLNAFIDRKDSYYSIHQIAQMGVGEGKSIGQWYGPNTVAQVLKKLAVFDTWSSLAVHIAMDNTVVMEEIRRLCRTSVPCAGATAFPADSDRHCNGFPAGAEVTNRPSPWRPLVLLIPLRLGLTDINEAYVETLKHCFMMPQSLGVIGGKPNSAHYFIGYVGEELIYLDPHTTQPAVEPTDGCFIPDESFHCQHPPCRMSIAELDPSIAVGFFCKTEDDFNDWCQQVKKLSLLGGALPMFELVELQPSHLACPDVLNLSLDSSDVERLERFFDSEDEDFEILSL
UCH37 inh = human UCH37 deubiquitinating enzyme inhibition | AID 588478 | purified proteasome/UCH37, Ub-AMC cleavage fluorescence | 0.33% of 330,000 active | inhibition, % (no concentration beside the values) | Q9Y5K5;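 active = mean inhibition over replicate wells above about 20%, limit read from the data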
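Material: Human UCH37 enzyme supplied as purified proteasome complex | Schedule: 30 min compound-proteasome preincubation then 25 min substrate reaction, room temperature | Detection: AMC fluorescence from Ub-AMC cleavage, excitation 355 nm, emission 460 nm | Benchmarks: Wells without proteasome as full block, compound-free enzyme plus substrate as uninhibited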
NLRP3 yeast inh = NALP3 inhibition in yeast; Yeast reconstituted NLRP3/ASC/caspase-1, beta-gal luminescence, 24 h; 0.39% of 330,000 active; inhibition, % at 10 µM;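 active = inhibition of 50% or more; inactive = inhibition below 50%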
NALP1 yeast inh = inhibitors of NALP1 inflammasome in yeast; 0.61% of 280,000 active; S. cerevisiae NALP1/ASC/caspase-1 growth, X-gal OD620, 72 h; AID 2071; inhibition, % at 10 µM; in the data active = inhibition mostly above about 24%, no sharp cut-off; inactive = mostly below about 32%
Calb FLC = affects C. albicans growth with fluconazole; C. albicans CaCi-2 (fluconazole-resistant clinical isolate) + fluconazole, Alamar Blue growth, 48 h; growth inhibition, % (test concentration not listed); 0.57% of 300,000 active; AID 1979;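 active = growth inhibition above about 58% in most replicates, limit read from the data, passing the limit was not always enough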;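 note: all wells also contain fluconazole at 8 µg/ml as a sub-toxic cotreatment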
Hits are given with their value; - = inactive; ? = inconclusive; . = not tested or not shown.

SMILES | ALR H2O2 inh | ATG4B inhibitor | UCH37 inh | NLRP3 yeast inh | NALP1 yeast inh | Calb FLC
CC(C)OC(=S)NC(=NS(=O)(=O)c1ccccc1)c1ccccc1 | . | . | - | . | . | .
O=C(O)c1cc2ccccc2cc1Nc1ccccc1 | 99.4 | - | - | - | - | -
Cc1ccc(N/N=C/c2cccnc2)cc1 | 100.7 | - | . | - | - | -
O=C(NN=Cc1ccc(Cl)cc1)c1nc2ccc([N+](=O)[O-])cc2c(=O)[nH]1 | . | . | - | . | . | .
Cc1cc(C(C#N)c2ccccc2F)n2ncnc2n1 (configuration not stated) | 92 | - | - | - | - | -
O=C(COc1cccc2ccccc12)NN=C/C=C/c1ccccc1 | . | . | - | . | . | .
COC(=O)c1ccc(O)c(Sc2cc(C(=O)OC)ccc2O)c1 | 87.6 | - | - | - | - | -
NC(=O)c1c(NC(=O)c2ccco2)sc2c1CCC2 | - | - | - | - | - | 92.0
CNC(=S)N(CCc1c(C)[nH]c2ccccc12)Cc1cccnc1 | 100 | - | - | - | - | .
CN(C)CCCn1c2c(c(SCC(=O)Nc3ccc4c(c3)OCO4)nc1=O)CCC2 | 98 | - | - | - | . | -
Nc1cc([N+](=O)[O-])ccc1O | 99.1 | - | - | - | - | -
CCOc1cc(C(=O)NN=CC2CC=CCC2)cc(OCC)c1OCC (configuration not stated) | . | . | - | . | . | .
CC(=NNC(=O)c1nn(C)cc1Cl)c1ccncc1 | . | . | - | . | . | .
COc1cccc(NC(=O)CN2CCSc3ccccc32)c1 | 99.6 | - | - | - | - | -
Cc1cc(=O)oc2cc(Oc3ccc(C(N)=O)cc3[N+](=O)[O-])ccc12 | . | - | - | - | - | -
CC1=C/C(=N\OC(=O)/C=C/c2ccccc2)C(C)=CC1=O | 95 | - | . | - | - | -
COc1ccc(S(=O)(=O)N(CCc2ccccc2)CC(=O)N2CCOCC2)cc1 | 99 | - | - | - | - | -
CCOc1cccc2cc(-c3csc(NC(=O)CCC(=O)N4CCC(C)CC4)n3)c(=O)oc12 | - | - | - | - | - | -
CCc1c(C)sc(NC(=O)c2cc(C3CC3)on2)c1C#N | 94.4 | - | - | - | - | -
Cc1c(N=Cc2ccccn2)c(=O)n(-c2ccccc2)n1C | 98.5 | - | - | - | - | -
O=C(O)CSc1nc2sc3c(c2c(=O)n1-c1ccccc1)CCC3 | - | - | - | - | . | -
CC(=O)Nc1ccc(S(=O)(=O)Nc2ccc(N3CCOCC3)cc2)cc1 | 82 | - | - | - | - | -
Cc1ccn2c(NC(C)(C)C)c(-c3cccs3)nc2c1 | 99.0 | - | - | - | - | -
Cc1ccc(Nc2cc(C)nc3nnnn23)cc1 | - | - | - | - | - | -
CCN(Cc1ccccc1)c1ccc(C=NNS(=O)(=O)c2cccc([N+](=O)[O-])c2)cc1 | . | . | - | . | . | .
SMILES | ALR H2O2 inh | ATG4B inhibitor | UCH37 inh | NLRP3 yeast inh | NALP1 yeast inh | Calb FLC
CCCOC(=O)/C(=C\c1ccc([N+](=O)[O-])o1)NC(=O)c1ccccc1 | - | - | - | - | - | 89
CC1Cc2nc(SCC(=O)Nc3nccs3)n(C)c(=O)c2S1 (configuration not stated) | 98 | - | - | - | - | -
CCC(C)(C)n1nnnc1C(c1ccc2ncccc2c1)N1CCN(c2nc3ccccc3s2)CC1 (configuration not stated) | - | - | - | - | - | -
CCC(=NNC(=O)c1cc(C)nc2ccccc12)c1ccc(C)s1 | . | . | - | . | . | .
Nc1nc(-c2ccc3ccccc3c2)cs1 | 97.7 | - | - | - | - | ?
Cc1ccc(NC(=O)CSc2nnc(CNC(=O)c3c(F)cccc3Cl)o2)cc1 | 98.4 | - | - | - | - | -
O=C1CSC(=NN=Cc2ccccc2Cl)N1CC1CC1 | . | . | - | . | . | .
CNC(=S)N(CCc1c(C)[nH]c2ccc(Cl)cc12)Cc1cccnc1 | 97 | - | - | - | - | .
S=c1[nH]nc(-c2ccc(Br)cc2)n1-c1ccc(Br)cc1 | ? | - | - | - | - | -
CCCc1cc(NC(=O)CCl)n(-c2ccccc2)n1 | 96.7 | - | - | - | - | -
CC(=O)N(C)c1ccc(N=Nc2c(C)[nH]n(C(N)=S)c2=O)cc1 | . | - | - | - | - | -
CCOc1ccc(S(=O)(=O)Nc2ccc(C(=O)NN=Cc3c(C)nn(-c4ccccc4)c3N3CCCC3)cc2)cc1 | . | . | - | . | . | .
CC(=NNC(=S)NCc1ccccc1)c1cccs1 | . | . | - | . | . | .
N#C/C(=C\c1ccc(N2CCOCC2)cc1)c1ccccc1 | - | - | - | - | - | 87
CCc1nnc(NC(=O)CSc2nnnn2C)s1 | 99.1 | - | - | - | - | -
COc1ccccc1C(=O)NN=C(C)CC(=O)Nc1ccc(Cl)cn1 | . | . | - | . | . | .
OCC1(CCc2ccccc2)CCN(Cc2ccccc2Cl)CC1 | - | - | - | - | - | -
N#CC(=NO)c1nc2ccccc2s1 | . | . | - | . | . | .
CC(C(c1ccc2c(c1)OCO2)c1c(N)n(C)c(=O)n(C)c1=O)[N+](=O)[O-] (configuration not stated) | - | - | - | - | . | -
O=C(OCn1ncc(Cl)c(Cl)c1=O)c1ccc(F)cc1 | - | . | . | - | - | 107.4
Oc1ccc(C2=NNC(c3ccc(O)cc3)=NN2)cc1 | - | - | - | - | - | 94
N#C/C(=C\c1ccc(O)c(O)c1)C(=O)NCCc1ccccc1 | 98 | - | - | - | . | .
CC(C)c1ccc2c(c1)CCC1C(C)(CN)CCCC21C (configuration not stated) | - | - | - | . | - | 87
CCOc1ccc2nc3cc(NCc4ccc(OC)cc4)ccc3c(N)c2c1 | - | - | - | - | - | 102.0
O=C(CC(=O)NN=Cc1c(Cl)cccc1Cl)NCc1ccccc1 | . | . | - | . | . | .
SMILES | ALR H2O2 inh | ATG4B inhibitor | UCH37 inh | NLRP3 yeast inh | NALP1 yeast inh | Calb FLC
COc1ccc(NC(=O)CSc2nc3c(c(=O)n2-c2ccccc2OC)SCC3)cc1 | - | - | - | - | - | -
CCCCCCCC(=O)NN=Cc1ccco1 | . | . | - | . | . | .
Cc1ccc(OCC(=O)NNC(=O)CCC(=O)NCc2ccccc2)cc1 | - | - | - | - | - | -
CC(Cn1nnc([N+](=O)[O-])n1)=NNC(=O)c1ccccc1Cl | . | . | - | . | . | .
CCOC(=O)C(=NC(C)C)NNc1cc(Cl)ccc1Cl | . | - | - | - | - | -
COc1ccc(CCN2C(=O)CSC2=NNC(=O)c2ccc(C(C)(C)C)cc2)cc1OC | . | . | - | . | . | .
CCOc1cc(CNCc2ccncc2)cc(Br)c1OCc1ccc(F)cc1 | - | - | - | - | 51 | -
c1ccc2c(Nc3ccc4c(c3)OCCO4)c3c(nc2c1)CCCC3 | 90 | - | - | - | 29 | -
Cc1ccc(NC(C)C(=O)NN=Cc2ccc([N+](=O)[O-])s2)cc1 (configuration not stated) | . | . | - | . | . | .
